Test results from ChEMBL document CHEMBL4257503, “N-Acetyl-3-aminopyrazoles block the non-canonical NF-kB cascade by selectively inhibiting NIK” (Medchemcomm, 2018).

What was measured:
Homo sapiens [1] = species: Homo sapiens; assay: Inhibition of NFkappaB activation in human SKBR3 cells at 100 uM after 6 hrs by dual luciferase reporter gene assay relative to control; assay type: cell-based
Procedure, shortened: (§1)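 Cells were nucleofected with the pGL4.32 NF-κB-RE firefly luciferase and pGL4.74 TK-Renilla plasmids (3 µg, 10:1 ratio) and cultured for 24 h at 37 °C. Compound (10, 25, 50 or 100 µM) was then added for 6 h. Firefly luminescence was normalised to Renilla from the same sample and expressed as % of vehicle control. Means ± SD of three independent experiments.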

[2] = target: T1, Mitogen-activated protein kinase kinase kinase 14 (Homo sapiens, UniProt Q99558); assay: Inhibition of recombinant human full-length N-terminal GST-fused/His6-tagged NIK (M1 to P947 residues) expressed in Sf9 insect cells using AKDVDQGSLCTSFVGTLQY peptide as substrate measured after 60 mins by ADP-Glo kinase assay
Target sequence in this assay (Q99558 whole entry, the tested form may be a part): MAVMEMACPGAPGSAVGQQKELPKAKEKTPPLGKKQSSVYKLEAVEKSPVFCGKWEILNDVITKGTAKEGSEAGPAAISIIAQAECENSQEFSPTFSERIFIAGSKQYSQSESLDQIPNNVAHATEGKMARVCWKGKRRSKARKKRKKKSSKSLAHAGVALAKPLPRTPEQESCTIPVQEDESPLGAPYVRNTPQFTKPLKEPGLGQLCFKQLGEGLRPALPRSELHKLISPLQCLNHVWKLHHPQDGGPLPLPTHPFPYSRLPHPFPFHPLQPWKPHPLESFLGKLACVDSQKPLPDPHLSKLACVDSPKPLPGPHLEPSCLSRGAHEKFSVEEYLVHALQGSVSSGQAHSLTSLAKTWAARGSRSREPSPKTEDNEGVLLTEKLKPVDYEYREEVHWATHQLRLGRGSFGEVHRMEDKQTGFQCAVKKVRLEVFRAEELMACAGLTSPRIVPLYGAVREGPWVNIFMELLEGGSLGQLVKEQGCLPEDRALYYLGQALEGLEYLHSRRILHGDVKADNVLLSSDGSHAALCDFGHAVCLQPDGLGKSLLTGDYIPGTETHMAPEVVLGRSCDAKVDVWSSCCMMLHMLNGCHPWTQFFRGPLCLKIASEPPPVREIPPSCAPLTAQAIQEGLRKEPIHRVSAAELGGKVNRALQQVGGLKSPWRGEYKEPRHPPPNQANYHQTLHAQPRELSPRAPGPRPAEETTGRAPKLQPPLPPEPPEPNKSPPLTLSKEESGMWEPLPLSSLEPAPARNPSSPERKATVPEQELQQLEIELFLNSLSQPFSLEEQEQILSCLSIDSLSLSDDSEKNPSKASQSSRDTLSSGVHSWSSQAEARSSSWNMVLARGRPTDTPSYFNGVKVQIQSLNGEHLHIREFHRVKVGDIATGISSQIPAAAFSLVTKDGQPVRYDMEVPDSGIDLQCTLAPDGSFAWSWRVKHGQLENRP

[3] = target: T2, Inhibitor of nuclear factor kappa-B kinase subunit epsilon (Homo sapiens, UniProt Q14164); assay: Inhibition of recombinant human full-length N-terminal GST-fused/His6-tagged IKKepsilon (M1 to V716 residues) expressed in Sf9 insect cells using ERLLDDRHDSGLDSMKDEE peptide as substrate measured after 60 mins by ADP-Glo kinase assay
T2 sequence (Q14164 whole entry): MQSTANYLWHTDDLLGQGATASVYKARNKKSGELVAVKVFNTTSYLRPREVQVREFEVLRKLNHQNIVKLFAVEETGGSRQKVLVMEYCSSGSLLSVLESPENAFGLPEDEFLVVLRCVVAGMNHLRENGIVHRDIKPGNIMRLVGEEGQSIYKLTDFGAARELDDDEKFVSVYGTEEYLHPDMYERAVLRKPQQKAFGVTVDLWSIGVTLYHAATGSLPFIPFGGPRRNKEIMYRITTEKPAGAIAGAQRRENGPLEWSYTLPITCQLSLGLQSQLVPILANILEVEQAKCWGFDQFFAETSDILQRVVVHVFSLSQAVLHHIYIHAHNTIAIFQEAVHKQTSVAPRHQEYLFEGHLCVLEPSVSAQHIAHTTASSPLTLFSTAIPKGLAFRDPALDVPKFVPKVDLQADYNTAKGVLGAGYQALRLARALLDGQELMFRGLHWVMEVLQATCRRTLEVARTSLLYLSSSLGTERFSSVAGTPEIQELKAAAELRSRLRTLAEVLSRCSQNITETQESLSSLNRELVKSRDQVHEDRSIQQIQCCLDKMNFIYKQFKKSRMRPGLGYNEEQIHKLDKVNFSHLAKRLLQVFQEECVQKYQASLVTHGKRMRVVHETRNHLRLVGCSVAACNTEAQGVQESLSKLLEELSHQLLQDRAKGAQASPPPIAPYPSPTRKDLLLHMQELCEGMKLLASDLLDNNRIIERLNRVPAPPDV

[4] = target: T1, Mitogen-activated protein kinase kinase kinase 14; assay: Inhibition of NIK-induced NFkappaB activation in human EJM cells at 50 uM after 6 hrs by dual luciferase reporter gene assay relative to control; assay type: cell-based; procedure, shortened: as §1
Target sequence in this assay (Q99558 whole entry, looked up, the tested form may be a part): as the sequence (Q99558 whole entry, the tested form may be a part) above

[5] = target: T3, Inhibitor of nuclear factor kappa-B kinase subunit alpha (Homo sapiens, UniProt O15111); assay: Inhibition of recombinant full length human His-tagged IKKalpha expressed in baculovirus expression system using ERLLDDRHDSGLDSMKDEE peptide as substrate measured after 60 mins by ADP-Glo kinase assay
T3 sequence (O15111 whole entry): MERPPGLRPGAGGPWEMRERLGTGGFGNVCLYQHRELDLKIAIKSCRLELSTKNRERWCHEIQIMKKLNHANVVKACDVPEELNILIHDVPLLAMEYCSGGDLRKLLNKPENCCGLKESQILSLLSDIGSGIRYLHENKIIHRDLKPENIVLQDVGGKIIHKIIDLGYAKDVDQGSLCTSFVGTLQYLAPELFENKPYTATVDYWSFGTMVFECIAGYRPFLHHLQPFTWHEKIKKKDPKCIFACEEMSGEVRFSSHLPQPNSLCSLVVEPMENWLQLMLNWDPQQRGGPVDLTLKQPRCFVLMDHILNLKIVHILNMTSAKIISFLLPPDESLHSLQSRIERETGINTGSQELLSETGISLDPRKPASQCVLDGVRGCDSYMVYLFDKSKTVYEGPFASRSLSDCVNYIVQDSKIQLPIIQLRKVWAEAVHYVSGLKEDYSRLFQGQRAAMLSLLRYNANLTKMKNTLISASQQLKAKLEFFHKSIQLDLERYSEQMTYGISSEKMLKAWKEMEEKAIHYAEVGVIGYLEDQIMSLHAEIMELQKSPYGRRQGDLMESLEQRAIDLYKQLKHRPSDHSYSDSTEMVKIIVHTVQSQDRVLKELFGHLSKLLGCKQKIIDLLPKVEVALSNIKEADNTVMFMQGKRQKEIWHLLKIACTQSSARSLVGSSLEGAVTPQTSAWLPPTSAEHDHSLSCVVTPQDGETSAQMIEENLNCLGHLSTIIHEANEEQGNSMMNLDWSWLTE
Procedure, shortened: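 Recombinant human IKKα, peptide substrate 100 µM, enzyme 8 ng/µL, ATP 1 µM in Tris-HCl pH 7.5 buffer with MgCl2, MnCl2, DTT, Na3VO4, BSA; 25°C, 60 min; ADP-Glo luminescence. Ten concentrations 0.005–100 µM; IC50 by nonlinear regression; means ± SD of three independent experiments.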

[6] = Cytotoxicity against human MDA-MB-231 cells assessed as cell viability at 50 uM after 6 hrs by CellTiter Glo luminescent assay relative to control; assay type: cell-based; conditions: read-out: Activity
Procedure, shortened: (§2)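 Cells seeded at 5 x 10^3 per well and exposed for 6 h to the compound (10, 25, 50 or 100 µM) or to DMSO vehicle. Viability was read as intracellular ATP by CellTiter Glo luminescence.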

[7] = target: T4, Inhibitor of nuclear factor kappa-B kinase subunit beta (Homo sapiens, UniProt O14920); assay: Inhibition of recombinant human full-length N-terminal GST-fused/His6-tagged IKKbeta (M1 to S756 residues) expressed in Sf9 insect cells using ERLLDDRHDSGLDSMKDEE peptide as substrate measured after 60 mins by ADP-Glo kinase assay
T4 sequence (O14920 whole entry): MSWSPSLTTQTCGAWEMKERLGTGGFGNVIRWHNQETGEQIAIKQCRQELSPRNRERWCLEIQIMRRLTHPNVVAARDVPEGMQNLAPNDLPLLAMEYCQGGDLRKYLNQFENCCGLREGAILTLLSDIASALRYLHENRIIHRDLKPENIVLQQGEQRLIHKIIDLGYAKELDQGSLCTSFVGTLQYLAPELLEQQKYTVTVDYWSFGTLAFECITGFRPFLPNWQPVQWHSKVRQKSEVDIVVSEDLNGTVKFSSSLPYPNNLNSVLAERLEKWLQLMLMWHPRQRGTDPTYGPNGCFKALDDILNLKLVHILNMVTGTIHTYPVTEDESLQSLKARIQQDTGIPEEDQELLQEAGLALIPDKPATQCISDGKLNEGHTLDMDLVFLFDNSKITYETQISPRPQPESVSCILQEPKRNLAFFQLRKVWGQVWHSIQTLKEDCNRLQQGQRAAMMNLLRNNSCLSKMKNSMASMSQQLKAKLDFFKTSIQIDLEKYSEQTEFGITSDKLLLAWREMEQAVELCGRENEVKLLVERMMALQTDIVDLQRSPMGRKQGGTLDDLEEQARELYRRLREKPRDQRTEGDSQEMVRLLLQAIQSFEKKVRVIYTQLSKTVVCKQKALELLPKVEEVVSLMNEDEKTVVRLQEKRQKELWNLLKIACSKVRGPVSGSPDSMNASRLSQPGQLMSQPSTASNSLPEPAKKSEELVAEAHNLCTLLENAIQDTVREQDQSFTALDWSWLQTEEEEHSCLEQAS

[8] = Cytotoxicity against human SKBR3 cells assessed as cell viability at 100 uM after 6 hrs by CellTiter Glo luminescent assay relative to control; assay type: cell-based, SK-BR-3; conditions: read-out: Activity; procedure, shortened: as §2
[9] = Cytotoxicity against human EJM cells assessed as cell viability at 50 uM after 6 hrs by CellTiter Glo luminescent assay relative to control; assay type: cell-based; conditions: read-out: Activity; procedure, shortened: as §2
MDA-MB-231 [10] = assay: Inhibition of NFkappaB activation in human MDA-MB-231 cells at 50 uM after 6 hrs by dual luciferase reporter gene assay relative to control; assay type: cell-based; procedure, shortened: as §1
[11] = Cytotoxicity against human EJM cells assessed as cell viability at 25 uM after 6 hrs by CellTiter Glo luminescent assay relative to control; assay type: cell-based; conditions: read-out: Activity; procedure, shortened: as §2
MDA-MB-231 [12] = assay: Inhibition of NFkappaB activation in human MDA-MB-231 cells at 100 uM after 6 hrs by dual luciferase reporter gene assay relative to control; assay type: cell-based; procedure, shortened: as §1
[13] = target: T1, Mitogen-activated protein kinase kinase kinase 14; assay: Inhibition of NIK-induced NFkappaB activation in human EJM cells at 25 uM after 6 hrs by dual luciferase reporter gene assay relative to control; assay type: cell-based; procedure, shortened: as §1
Target sequence in this assay (Q99558 whole entry, looked up, the tested form may be a part): as the sequence (Q99558 whole entry, the tested form may be a part) above

[14] = Cytotoxicity against human MDA-MB-231 cells assessed as cell viability at 100 uM after 6 hrs by CellTiter Glo luminescent assay relative to control; assay type: cell-based; conditions: read-out: Activity; procedure, shortened: as §2
[15] = Cytotoxicity against human EJM cells assessed as cell viability at 1 uM after 6 hrs by CellTiter Glo luminescent assay relative to control; assay type: cell-based; conditions: read-out: Activity
[16] = Cytotoxicity against human SKBR3 cells assessed as cell viability at 1 uM after 6 hrs by CellTiter Glo luminescent assay relative to control; assay type: cell-based, SK-BR-3; conditions: read-out: Activity
MDA-MB-231 [17] = assay: Inhibition of NFkappaB activation in human MDA-MB-231 cells at 1 uM after 6 hrs by dual luciferase reporter gene assay relative to control; assay type: cell-based
Homo sapiens [18] = species: Homo sapiens; assay: Inhibition of NFkappaB activation in human SKBR3 cells at 1 uM after 6 hrs by dual luciferase reporter gene assay relative to control; assay type: cell-based
[19] = Cytotoxicity against human MDA-MB-231 cells assessed as cell viability at 1 uM after 6 hrs by CellTiter Glo luminescent assay relative to control; assay type: cell-based; conditions: read-out: Activity
[20] = Cytotoxicity against human EJM cells assessed as cell viability at 100 uM after 6 hrs by CellTiter Glo luminescent assay relative to control; assay type: cell-based; conditions: read-out: Activity; procedure, shortened: as §2
[21] = Cytotoxicity against human SKBR3 cells assessed as cell viability at 50 uM after 6 hrs by CellTiter Glo luminescent assay relative to control; assay type: cell-based, SK-BR-3; conditions: read-out: Activity; procedure, shortened: as §2
Homo sapiens [22] = species: Homo sapiens; assay: Inhibition of NFkappaB activation in human SKBR3 cells at 50 uM after 6 hrs by dual luciferase reporter gene assay relative to control; assay type: cell-based; procedure, shortened: as §1
[23] = target: T1, Mitogen-activated protein kinase kinase kinase 14; assay: Inhibition of NIK-induced NFkappaB activation in human EJM cells at 100 uM after 6 hrs by dual luciferase reporter gene assay relative to control; assay type: cell-based; procedure, shortened: as §1
Target sequence in this assay (Q99558 whole entry, looked up, the tested form may be a part): as the sequence (Q99558 whole entry, the tested form may be a part) above

[24] = target: T1, Mitogen-activated protein kinase kinase kinase 14; assay: Inhibition of NIK-induced NFkappaB activation in human EJM cells at 20 uM after 6 hrs by dual luciferase reporter gene assay relative to control; assay type: cell-based
Target sequence in this assay (Q99558 whole entry, looked up, the tested form may be a part): as the sequence (Q99558 whole entry, the tested form may be a part) above

[25] = Cytotoxicity against human EJM cells assessed as cell viability at 20 uM after 6 hrs by CellTiter Glo luminescent assay relative to control; assay type: cell-based; conditions: read-out: Activity

SMILES	IC50 [2]	IC50 [3]	inhibition [4]	IC50 [5]	IC50 [7]	inhibition (Homo sapiens [1])	viability at 6 h, 50 µM [6]	viability at 6 h, 100 µM [8]	viability at 6 h, 50 µM [9]	inhibition (MDA-MB-231 [10])	inhibition (MDA-MB-231 [12])	viability at 6 h, 100 µM [14]	further results
Cc1n[nH]c(N)c1-c1ccc(Cl)cc1	61.1 µM	> 100 µM	10.4%	> 100 µM	37.9 µM	4.2%	≥ 80%	≥ 80%	≥ 80%	29.9%			
Cc1nn(C(=O)c2ccccc2)c(N)c1-c1ccc(Cl)c(Cl)c1	23 µM	> 100 µM	75.2%	> 100 µM	> 100 µM	0.31%		≥ 80%	≥ 80%		13.8%	≥ 80%	
COCCOc1cnc(N)nc1-c1c[nH]c2ccc(C#CC(C)(C)O)cc12	0.07 µM	> 100 µM		> 100 µM	> 100 µM								viability at 6 h, 1 µM [15]: ≥ 80%; viability at 6 h, 1 µM [16]: ≥ 80%; inhibition (MDA-MB-231 [17]): 7.1%; inhibition (Homo sapiens [18]): 2.3%; viability at 6 h, 1 µM [19]: ≥ 80%
CCC(=O)n1nc(C)c(-c2ccc(Cl)c(Cl)c2)c1N	27.4 µM	> 100 µM	66.8%	> 100 µM	> 100 µM	-3.14%		≥ 80%	≥ 80%		10.3%	≥ 80%	
O=C(Nc1cc(Cl)c2c(c1)[nH]c1cnccc12)c1cccnc1	> 100 µM	> 100 µM		> 100 µM	0.09 µM		≥ 80%			87.9%			viability at 6 h, 50 µM [21]: ≥ 80%; inhibition [24]: 89.3%; inhibition (Homo sapiens [22]): 3.6%; viability at 6 h, 20 µM [25]: ≥ 80%

The next lines start with results.

IC50 [2]	IC50 [3]	inhibition [4]	IC50 [5]	IC50 [7]	SMILES	inhibition (Homo sapiens [1])	viability at 6 h, 50 µM [6]	viability at 6 h, 100 µM [8]	viability at 6 h, 50 µM [9]	inhibition (MDA-MB-231 [10])	inhibition (MDA-MB-231 [12])	viability at 6 h, 100 µM [14]	further results
2.9 µM	> 100 µM		> 100 µM	> 100 µM	Cc1nn(C(=O)C2CCC2)c(N)c1-c1ccc(Cl)c(Cl)c1	5.2%		≥ 80%			2.36%	≥ 80%	viability at 6 h, 25 µM [11]: ≥ 80%; inhibition [13]: 96.2%
3.3 µM	> 100 µM		> 100 µM	> 100 µM	Cc1nn(C(=O)C2CCCCC2)c(N)c1-c1ccc(Cl)c(Cl)c1	3.7%		≥ 80%			2.36%	≥ 80%	viability at 6 h, 25 µM [11]: ≥ 80%; inhibition [13]: 94.7%
24.3 µM	> 100 µM		> 100 µM	> 100 µM	Cc1nn(C(=O)C2CC2)c(N)c1-c1ccc(Cl)c(Cl)c1		≥ 80%			5.8%			viability at 6 h, 100 µM [20]: ≥ 80%; viability at 6 h, 50 µM [21]: ≥ 80%; inhibition (Homo sapiens [22]): 3.66%; inhibition [23]: 68.9%
